Nine molecules from paper PMC3481545 (Biochemistry, 2012) can be followed below.

Assay [1] in a line: bis-ANS fluorescence titration of receptor ECDs. It counts as binding. The settings on record: value in parenthesis. A digest of the protocol:
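Receptor ECDs were expressed in E. coli as TRX/His-tag fusions, thrombin-cleaved, and purified (Ni-NTA, gel filtration, C18), then quantified by A280. bis-ANS was diluted from a 10 mM DMF stock into 50 mM Tris-HCl pH 7.5, 150 mM NaCl and titrated against fixed protein. Peak fluorescence versus dye concentration was fitted to a Hill equation for apparent K′, normalized to wild-type.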

A short description of the next assay: Energy transfer. The settings on record: value in parenthesis. It is filed as binding. The procedure, abridged:
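Human receptor ECDs (wild-type, mutants, chimeras) were made as TRX/His-tag fusions in E. coli BL21(DE3), cut with thrombin, and purified by Ni-NTA, gel filtration and C18. Protein was quantified by A280. bis-ANS was diluted from a 10 mM DMF stock into 50 mM Tris-HCl pH 7.5, 150 mM NaCl. Tryptophan was excited at 295 nm, emission read 310–600 nm at 25°C, and K′ derived from energy transfer to bis-ANS, normalized to wild-type.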

Assay [2] has as its system BMP-7-stimulated OC promoter activity in fetal rat calvaria (FRC) cells. Kind of assay: Osteocalcin promoter-Luciferase. It is filed as cell-based. The settings on record: BMP-7 alone, 6 nM. The procedure, abridged: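 Primary fetal rat calvaria cells were grown in αMEM+10% FBS and transfected with an OC promoter-luciferase plasmid via FuGENE 6 in OPTI medium with 8 U hyaluronidase. After 5 h, fresh medium was added overnight. Cells were then treated 24 h with 6 nM BMP-7, alone or with 20-fold molar excess soluble receptor ECD. Luciferase was read in lysates; mean±SEM of three independent measurements.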

B1: ActR-IIB Wild type: human recombinant ActR-IIB receptor extracellular domain (ECD), wild type, expressed in E. coli (protein, UniProt Q13705 19-137, looked up)
extracellular domain: SGRGEAETRECIYYNANWELERTNQSGLERCEGEQDKRLHCYASWRNSSGTIELVKKGCWLDDFNCYDRQECVATEENPQVYFCCCEGNFCNERFTHLPEAGGPEVTYEPPPTAPTLLT
modifications: extracellular domain
For the molecule B1, in assay [1], the “Relative K′ of bis-ANS (Hill Eq.), normalized to wild-type” value is 1.0. Further, in the assay “Energy transfer”, the “Relative K′ of bis-ANS (energy transfer), normalized to wild-type” value is 1.0.

B2: BMP-7: Bone Morphogenetic Protein ligand provided by Stryker Biotech; BMPR-II ligand (protein)
chain: STGSKQRSQNRSKTPKNQEALRMANVAENSSSDQRQACKKHELYVSFRDLGWQDWIIAPEGYAAYYCEGECAFPLNSYMNATNHAIVQTLVHFINPETVPKPCCAPTQLNAISVLYFDDSSNVILKKYRNMVVRACGCH
For B2, the “Stimulation of OC promoter activity beyond the empty plasmid control” value in assay [2] is listed as 14 fold.

B3: S107P: BMPR-II ECD naturally occurring single-amino-acid-substitution mutant S107P (protein)
chain: ASQNQERLCAFKDPYQQDLGIGESRISHENGTILCSKGSTCYGLWEKSKGDINLVKQGCWSHIGDPQECHYEECVVTTTPPPIQNGTYRFCCCSTDLCNVNFTENFPPPDTTPLSPPHSFNRDET
modifications: left off: TRX, N-terminal, cleaved | His6, C-terminal, state not stated
On to B3, for which the “Relative K′ of bis-ANS (Hill Eq.), normalized to wild-type” value in assay [1] is recorded as 1.0. In addition, in “Energy transfer”, the “Relative K′ of bis-ANS (energy transfer), normalized to wild-type” value stood at 0.9.

B4: Y40P: BMPR-II ECD single-amino-acid-substitution mutant Y40P (protein)
chain: ASQNQERLCAFKDPPQQDLGIGESRISHENGTILCSKGSTCYGLWEKSKGDINLVKQGCWSHIGDPQECHYEECVVTTTPPSIQNGTYRFCCCSTDLCNVNFTENFPPPDTTPLSPPHSFNRDET
modifications: left off: TRX, N-terminal, cleaved | His6, C-terminal, state not stated
For B4, the “Relative K′ of bis-ANS (Hill Eq.), normalized to wild-type” value in assay [1] was determined as 1.8. For the same molecule, the “Relative K′ of bis-ANS (energy transfer), normalized to wild-type” value in the assay “Energy transfer” was 1.6.

B5: Y40Q: BMPR-II ECD single-amino-acid-substitution mutant Y40Q (protein)
chain: ASQNQERLCAFKDPQQQDLGIGESRISHENGTILCSKGSTCYGLWEKSKGDINLVKQGCWSHIGDPQECHYEECVVTTTPPSIQNGTYRFCCCSTDLCNVNFTENFPPPDTTPLSPPHSFNRDET
modifications: left off: TRX, N-terminal, cleaved | His6, C-terminal, state not stated
Take B5: in assay [1], the “Relative K′ of bis-ANS (Hill Eq.), normalized to wild-type” value was determined as 2.4. For the same molecule, the “Relative K′ of bis-ANS (energy transfer), normalized to wild-type” value in “Energy transfer” was found to be 1.9.

B6: Y40G: BMPR-II ECD single-amino-acid-substitution mutant Y40G (protein)
chain: ASQNQERLCAFKDPGQQDLGIGESRISHENGTILCSKGSTCYGLWEKSKGDINLVKQGCWSHIGDPQECHYEECVVTTTPPSIQNGTYRFCCCSTDLCNVNFTENFPPPDTTPLSPPHSFNRDET
modifications: left off: TRX, N-terminal, cleaved | His6, C-terminal, state not stated
On to B6, for which, in assay [1], the “Relative K′ of bis-ANS (Hill Eq.), normalized to wild-type” value is given as 0.3. The “Relative K′ of bis-ANS (energy transfer), normalized to wild-type” value in the assay “Energy transfer” is on record as 0.6.

B7: BMPR-II Wild type: human recombinant BMPR-II receptor extracellular domain (ECD), wild type, expressed in E. coli (protein)
chain: ASQNQERLCAFKDPYQQDLGIGESRISHENGTILCSKGSTCYGLWEKSKGDINLVKQGCWSHIGDPQECHYEECVVTTTPPSIQNGTYRFCCCSTDLCNVNFTENFPPPDTTPLSPPHSFNRDET
modifications: left off: TRX, N-terminal, cleaved | His6, C-terminal, state not stated
Turning to B7, the “Relative K′ of bis-ANS (Hill Eq.), normalized to wild-type” value in assay [1] worked out at 1.0. Besides, the “Relative K′ of bis-ANS (energy transfer), normalized to wild-type” value in the assay “Energy transfer” came out at 1.0.

B8: G47N: BMPR-II ECD naturally occurring single-amino-acid-substitution mutant G47N (protein)
chain: ASQNQERLCAFKDPYQQDLGINESRISHENGTILCSKGSTCYGLWEKSKGDINLVKQGCWSHIGDPQECHYEECVVTTTPPSIQNGTYRFCCCSTDLCNVNFTENFPPPDTTPLSPPHSFNRDET
modifications: left off: TRX, N-terminal, cleaved | His6, C-terminal, state not stated
With B8, the “Relative K′ of bis-ANS (Hill Eq.), normalized to wild-type” value in assay [1] is listed as 2.9. For the same molecule, in the assay “Energy transfer”, the “Relative K′ of bis-ANS (energy transfer), normalized to wild-type” value is listed as 2.3.

B9: Y40R: BMPR-II ECD single-amino-acid-substitution mutant Y40R (protein)
chain: ASQNQERLCAFKDPRQQDLGIGESRISHENGTILCSKGSTCYGLWEKSKGDINLVKQGCWSHIGDPQECHYEECVVTTTPPSIQNGTYRFCCCSTDLCNVNFTENFPPPDTTPLSPPHSFNRDET
modifications: left off: TRX, N-terminal, cleaved | His6, C-terminal, state not stated
Turning to B9, the “Relative K′ of bis-ANS (Hill Eq.), normalized to wild-type” value in assay [1] is 1.1. Also, in the assay “Energy transfer”, the “Relative K′ of bis-ANS (energy transfer), normalized to wild-type” value came to 0.9.
